PubChem BioAssay
Activity calls are given as the source filed them.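 How the source made its calls, unless noted: active means compounds giving at least 50% inhibition in the cell-based MKP-3 phosphatase rescue imaging test; inactive means the rest.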

Columns and labels:
[1] = inhibitors of TNFa-induced NFkB p65 translocation, primary screen, imaging, HUVEC, MLSMR starter and 10KST1 sets (AID 438;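 active means inhibition above 20% together with a positive visual image hit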;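 further: compound added about 3h40 before a 20 min TNFalpha stimulation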;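 on inhibition: signal is the nuclear over cytoplasmic p65 intensity ratio per well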); details: HUVEC TNFa-induced p65 nuclear translocation; cell count: measured here: nuclei count (cytotoxicity indicator), at 2.08 µM; inhibition: at 2 µM, stronger effect = higher value, 0% TNFa-plus-vehicle, 100% no-TNFa wells
[2] = endothelial E-selectin expression blockers – imaging, HUVEC, immunofluorescence, MLSMR starter and 10KST1 sets, primary screen (AID 487;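 active means visually confirmed hit in the image check and inhibition above 20%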;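 on inhibition: signal is fraction of cell area covered by stained E-selectin grains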;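 on nuclei count: 100% = median nuclei count of all wells on the same plate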); details: HUVEC TNFalpha-induced E-selectin immunofluorescence imaging, at 2 µM; inhibition: stronger effect = higher value; nuclei count: measured here: cell number, toxicity
[3] = Primary imaging screen for DUSP6 inhibitors that restore phospho-Erk in transfected HeLa cells, chemical complementation (AID 609); details: HeLa MKP-3 transfected, phospho-Erk imaging KS statistic, at 10 µM, cells stimulated with TPA for 15 min;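 on inhibition: phospho-Erk level distribution per well compared with pooled transfected vehicle control wells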
[4] = target: Dual specificity protein phosphatase 6 (Homo sapiens) (UniProt Q16828); experiment: as above; details: HeLa MKP-3 transfected, phospho-Erk imaging KS statistic; at 10 µM; stronger effect = higher value; cells stimulated with TPA for 15 min
[5] = target: Voltage-gated potassium channel subunit beta-2 (Rattus norvegicus) (UniProt P62483); experiment: inhibitors of rat Kvbeta2 reductase activity – biochemical, NADPH fluorescence, primary screen (AID 622;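 active means fluorescence slope higher than the sample average by over 3 SD, cut at about -0.22 in these data, passing the limit was not always enough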;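 further: slope of raw intensity against log time taken from 70 to 1610 s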); details: recombinant KvBeta, 4-cyanobenzaldehyde reduction, at 10 µM, stronger effect = higher value
[6] = target: Voltage-gated potassium channel subunit beta-2 (Rattus norvegicus) (UniProt P62483); experiment: enhancers of rat Kvbeta2 NADPH turnover – biochemical, NADPH fluorescence, primary screen (AID 623;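 active means NADPH fluorescence slope more negative than the mean of all samples by about 3 SD, 99.7% confidence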;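 further: fluorescence intensity change per second fitted from 20 to 320 s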); details: Recombinant KvBeta, NADPH fluorescence decrease slope, 10 min; at 10 µM; stronger effect = lower value
[7] = target: Alpha-2C adrenergic receptor (Homo sapiens) (UniProt P18825); experiment: compounds altering alpha2C-coupled GIRK flux – cell-based, HEK293 alpha2C/GIRK1/2, thallium flux, primary screen (AID 624;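 active means fluorescence slope after compound addition differing from the mean of all screened samples at 99.7% confidence, in either direction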;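 further: slope of fluorescence ratio to pre-addition baseline per second over 15 to 24 s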); details: thallium flux BTC fluorescence, at 10 µM, actives lie on both sides
[8] = inhibitors of larval lipid processing in zebrafish, primary screen, whole organism, PED6 fluorescence, gall bladder and intestine (AID 686;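 active means a full or partial loss of lipid-probe fluorescence in the fish gall bladder, intestine or both, judged by eye; inactive means no fluorescence loss, or compound toxic to the fish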;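 further: larvae 5 to 7 days old with five fish per well; signal comes from phospholipase A2 cleavage of quenched PED6 carried via bile; overnight exposure to compound and PED6 before scoring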); details: Zebrafish larvae PED6 lipid processing, fluorescence scoring; screened at 20 µM (by protocol)
How it was run: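 Also added: quenched phospholipase substrate PED6, 100 nM final, ingested by larvae; System: zebrafish larvae, 5-7 d; Quantity: 5 larvae per well; Compound: 20 µM single dose; Schedule: overnight compound and PED6 incubation; Read-out: visual per-well fluorescence inhibition score; Measured by: By-eye fluorescence microscopy; Medium: E3.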

[9] = loss of swimming-algae plug formation – whole organism, Chlamydomonas reinhardtii, WT vs cilia-less mutant, absorbance, 96-well, primary screen (AID 463189;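 active means inhibition at or above 50% relative to wild type and mutant plate controls; inactive means inhibition below 50%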;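 further: 0% = wild type cc124 cells in DMSO and 100% = ciliumless bld1 mutant cells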); details: Chlamydomonas reinhardtii gravitaxis, OD600 absorbance, 2 days; at 10 µM; stronger effect = higher value
[10] = measured here: cell density z-score
[11] = measured here: nuclear c-Myc green intensity z-score
[12] = measured here: nuclear pErk red intensity z-score, stronger effect = higher value

Chain of Voltage-gated potassium channel subunit beta-2 (Rattus norvegicus) (P62483 whole entry, looked up): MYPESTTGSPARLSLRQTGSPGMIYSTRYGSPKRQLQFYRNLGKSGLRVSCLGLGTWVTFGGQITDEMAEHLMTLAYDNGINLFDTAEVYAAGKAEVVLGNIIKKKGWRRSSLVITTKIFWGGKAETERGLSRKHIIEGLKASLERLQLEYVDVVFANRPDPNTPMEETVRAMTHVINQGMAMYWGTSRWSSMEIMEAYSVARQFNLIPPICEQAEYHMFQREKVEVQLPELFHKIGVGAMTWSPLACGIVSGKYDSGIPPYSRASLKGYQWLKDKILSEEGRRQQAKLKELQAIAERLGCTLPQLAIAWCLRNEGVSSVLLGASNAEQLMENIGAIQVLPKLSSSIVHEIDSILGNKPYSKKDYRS
Chain of Alpha-2C adrenergic receptor (Homo sapiens) (P18825 whole entry, looked up): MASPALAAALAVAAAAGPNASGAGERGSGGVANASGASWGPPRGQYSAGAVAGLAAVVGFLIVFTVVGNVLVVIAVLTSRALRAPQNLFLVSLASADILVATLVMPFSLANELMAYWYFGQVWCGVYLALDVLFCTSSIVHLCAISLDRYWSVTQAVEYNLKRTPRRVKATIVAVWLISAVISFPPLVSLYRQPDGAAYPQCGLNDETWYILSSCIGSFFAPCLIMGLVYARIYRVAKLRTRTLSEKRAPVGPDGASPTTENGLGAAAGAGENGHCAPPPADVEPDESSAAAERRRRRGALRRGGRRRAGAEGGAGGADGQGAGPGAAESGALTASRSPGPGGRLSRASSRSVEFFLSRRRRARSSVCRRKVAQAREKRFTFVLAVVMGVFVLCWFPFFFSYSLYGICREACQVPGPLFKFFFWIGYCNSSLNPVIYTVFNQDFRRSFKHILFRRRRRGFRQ
Chain of Dual specificity protein phosphatase 6 (Homo sapiens) (Q16828 whole entry, looked up): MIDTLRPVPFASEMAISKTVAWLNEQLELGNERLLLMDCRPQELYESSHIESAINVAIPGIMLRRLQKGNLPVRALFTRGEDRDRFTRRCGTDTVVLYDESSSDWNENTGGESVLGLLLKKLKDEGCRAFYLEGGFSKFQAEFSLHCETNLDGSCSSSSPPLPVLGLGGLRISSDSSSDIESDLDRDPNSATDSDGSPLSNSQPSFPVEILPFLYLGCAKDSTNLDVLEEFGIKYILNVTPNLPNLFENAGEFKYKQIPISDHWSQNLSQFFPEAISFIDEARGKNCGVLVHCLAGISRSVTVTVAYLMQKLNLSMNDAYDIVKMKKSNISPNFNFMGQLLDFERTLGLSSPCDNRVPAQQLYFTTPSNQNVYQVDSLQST

Row | SMILES | cell count [1] | inhibition [1] | inhibition [2] | nuclei count [2] [%] | z-score [3, 10] | z-score [3, 11] | z-score [3, 12] | inhibition [4] | fluorescence slope [5] | NADPH fluorescence slope [6] | slope [7] | outcome [8] | inhibition [9]
1 | Cc1nc(Nc2ncc3c(n2)CCCC3=O)nc2ccccc12 | 372 | 3.8% (inactive) | 26.2% (inactive) | 122 | 0.317 | -0.989 | 1.03 | 9.42% (inactive) | -0.403 (inactive) | -0.000152 (inactive) | 0.00649 (inactive) | inactive | 22.8% (inactive)
2 | CC(C)N1CCc2c(sc(N)c2C#N)C1 | 617 | -10.3% (inactive) | 39.1% (inactive) | 177 | -1.53 | 0.299 | 0.555 | 2.71% (inactive) | -0.418 (inactive) | -6.5e-05 (inactive) | 0.00503 (inactive) | inactive | 5.66% (inactive)
3 | COc1ccc(OC)c(C2=Nn3c(nnc3-c3ccco3)SC2)c1 | 675 | 1.9% (inactive) | -139% (inactive) | 150 | -0.0454 | 1.22 | 0.484 | -2.47% (inactive) | -0.399 (inactive) | -0.000127 (inactive) | 0.00666 (inactive) | inactive | -10.3% (inactive)
4 | Clc1ccccc1-c1nnc2sc(-c3ccco3)nn12 | 568 | -10.6% (inactive) | 37.2% (inactive) | 88.5 | -0.391 | -0.433 | 1.6 | 4.72% (inactive) | -0.43 (inactive) | -4.6e-05 (inactive) | 0.00572 (inactive) | inactive | 85.1% (active)
5 | CC1(C)CC(=O)C(C=NCCN2CCN(C(=O)C34CC5CC(CC(C5)C3)C4)CC2)=C(O)C1 | 573 | -4.4% (inactive) | -174% (inactive) | 144 | -0.458 | 0.612 | -0.352 | 3.97% (inactive) | -0.493 (inactive) | -5.1e-05 (inactive) | 0.00469 (inactive) | inactive | 4.48% (inactive)
6 | COc1ccc(N/C(=N\c2nc(C)cc(C)n2)NC(=O)C(C)C)cc1OC | 568 | -6% (inactive) | -158% (inactive) | 138 | 0.3 | 1.29 | 0.284 | 3.97% (inactive) | -0.481 (inactive) | -3.5e-05 (inactive) | 0.00493 (inactive) | inactive | 1.34% (inactive)
7 | CCOC(=O)c1cc(C)n(Cc2cccc(OC)c2OC)c1C | 502 | -9.3% (inactive) | -39.9% (inactive) | 122 | 1.01 | 0.196 | 0.00488 | 17% (inactive) | -0.496 (inactive) | -9.4e-05 (inactive) | 0.00511 (inactive) | inactive | 26.9% (inactive)
8 | Cc1ccsc1C1NC(=O)c2c(sc3c2CCCC3)N1 (centres undefined) | 584 | -31.7% (inactive) | -31.6% (inactive) | 166 | -1.62 | -0.46 | 1.02 | -18.6% (inactive) | -0.411 (inactive) | -3.5e-05 (inactive) | 0.00518 (inactive) | inactive | 22.5% (inactive)
9 | CCC(=O)Nc1cc(-c2nn(C)c(=O)c3ccccc23)ccc1N1CCCCC1 | 527 | -10.5% (inactive) | -20.7% (inactive) | 161 | -0.258 | -0.867 | 0.981 | -3.5% (inactive) | -0.373 (inactive) | -2.2e-05 (inactive) | 0.00441 (inactive) | inactive | 25.8% (inactive)
10 | CCCCCCn1c(C(C)O)nc2ccccc21 (centres undefined) | 528 | -16.2% (inactive) | -111% (inactive) | 156 | 1.01 | -0.165 | -1.61 | 11.9% (inactive) | -0.5 (inactive) | -5.9e-05 (inactive) | 0.0045 (inactive) | inactive; toxic | 28% (inactive)
11 | c1cc(-c2nnc3sc(C4CCCCC4)nn23)ccn1 | 660 | -3% (inactive) | -26.6% (inactive) | 150 | 0.217 | -0.0752 | 0.0462 | -7.86% (inactive) | -0.419 (inactive) | -0.00016 (inactive) | 0.00483 (inactive) | inactive | 70.8% (active)
12 | Clc1ccc(SCc2cn3ccsc3n2)cc1 | 516 | -11.3% (inactive) | -61.5% (inactive) | 170 | -0.751 | 0.432 | -0.146 | -11% (inactive) | -0.476 (inactive) | -0.000195 (inactive) | 0.0044 (inactive) | inactive | 31.1% (inactive)
13 | CCSc1nnc(N(CCC#N)CCC#N)s1 | 364 | -4.7% (inactive) | -60.2% (inactive) | 114 | -0.814 | 0.606 | -1.64 | 5.57% (inactive) | -0.474 (inactive) | -5.4e-06 (inactive) | 0.00528 (inactive) | inactive | -11.4% (inactive)
